Columns and labels:
[1] = test system: Salmonella typhimurium; assay: Mutagenic activity in Salmonella Typhimurium TA98 assessed as number of revertants at 10 ug/plate in presence of Wistar rat S9 liver homogenate; type: toxicity, organism-based, Liver S9 fraction; conditions: salmonella enterica subsp. enterica serovar typhimurium
Procedure, shortened: (§1)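 Salmonella/microsome plate test, with or without S9 from livers of male Wistar rats (~200 g). Strain markers and spontaneous revertant counts were routinely verified. Revertants are reported as mean ± standard error of triplicate plates. Strain-specific positive controls were used, with 2-aminoanthracene for all strains when S9 was present.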

[2] = test system: Salmonella typhimurium; assay: Mutagenic activity in Salmonella Typhimurium TA100 assessed as number of revertants at 20 ug/plate in presence of Wistar rat S9 liver homogenate; type: toxicity, organism-based, Liver S9 fraction; conditions: salmonella enterica subsp. enterica serovar typhimurium; procedure, shortened: as §1
[3] = test system: Salmonella typhimurium; assay: Bactericidal activity against Salmonella Typhimurium TA100 assessed as viability after 24 hrs in absence of Wistar rat S9 liver homogenate; type: functional, organism-based; conditions: Salmonella enterica subsp. enterica serovar Typhimurium
Procedure, shortened: (§2)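 Viability assay: test solution or DMSO was mixed with diluted overnight culture and phosphate buffer (no S9) in top agar with histidine/biotin. The mixture was spread on nutrient agar and incubated 24 h at 37 °C. Colonies were counted to give viable bacteria per mL; positive and negative controls included; triplicate.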

[4] = test system: Salmonella typhimurium; assay: Mutagenic activity in Salmonella Typhimurium TA102 assessed as number of revertants at 100 ug/plate in absence of Wistar rat S9 liver homogenate; type: toxicity, organism-based; conditions: salmonella enterica subsp. enterica serovar typhimurium; procedure, shortened: as §1
[5] = test system: Salmonella typhimurium; assay: Mutagenic activity in Salmonella Typhimurium TA102 assessed as number of revertants at 1 ug/plate in presence of Wistar rat S9 liver homogenate; type: toxicity, organism-based, Liver S9 fraction; conditions: salmonella enterica subsp. enterica serovar typhimurium; procedure, shortened: as §1
[6] = test system: Salmonella typhimurium; assay: Mutagenic activity in Salmonella Typhimurium TA100 assessed as number of revertants at 20 ug/plate in absence of Wistar rat S9 liver homogenate; type: toxicity, organism-based; conditions: salmonella enterica subsp. enterica serovar typhimurium; procedure, shortened: as §1
[7] = test system: Salmonella typhimurium; assay: Mutagenic activity in Salmonella Typhimurium TA98 assessed as number of revertants at 20 ug/plate in absence of Wistar rat S9 liver homogenate; type: toxicity, organism-based; conditions: salmonella enterica subsp. enterica serovar typhimurium
Procedure, shortened: (§3)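 Salmonella/microsome plate test (Ames) in strain TA98, with genetic markers and spontaneous revertant counts verified routinely. Run with and without S9 mix, the S9 being liver postmitochondrial supernatant from male Wistar rats of about 200 g. Doses ran from 0.01 to 100 µg/plate. Revertants are the mean of triplicate plates with standard error. Positive controls were 0.5 µg 4-nitroquinoline-N-oxide without S9 and 15 µg 2-aminoanthracene with S9.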

[8] = test system: Myzus persicae; assay: Antifeedant effect against Myzus persicae assessed as inhibition index at 100 ug/cm2 relative to control; type: functional; set-up: scale not given: the % may be the effect or the level left
Procedure, shortened: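 Choice settling test on apterous adult M. persicae: 20 boxes of 10 aphids per treatment. Settling inhibition %SI = [1 − (%aphids on treated/%aphids on control surface)] × 100.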

[9] = test system: Salmonella typhimurium; assay: Mutagenic activity in Salmonella Typhimurium TA98 assessed as number of revertants at 1 ug/plate in presence of Wistar rat S9 liver homogenate; type: toxicity, organism-based, Liver S9 fraction; conditions: salmonella enterica subsp. enterica serovar typhimurium; procedure, shortened: as §1
[10] = test system: Leptinotarsa decemlineata; assay: Antifeedant effect against Leptinotarsa decemlineata assessed as feeding reduction; type: functional, organism-based
Procedure, shortened: (§4)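 Choice test on leaf disks using adult L. decemlineata or newly emerged fifth-instar S. littoralis larvae. Five to 10 plates per treatment, three insects each. Uneaten leaf-disk area was measured by scanner. %FR = [1 − (treatment/control consumption)] × 100 per arena. Where FR exceeded 50%, EC50 was taken from linear regression of %FR on log dose.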

[11] = test system: Salmonella typhimurium; assay: Mutagenic activity in Salmonella Typhimurium TA102 assessed as number of revertants at 10 ug/plate in absence of Wistar rat S9 liver homogenate; type: toxicity, organism-based; conditions: salmonella enterica subsp. enterica serovar typhimurium; procedure, shortened: as §1
[12] = test system: Salmonella typhimurium; assay: Mutagenic activity in Salmonella Typhimurium TA100 assessed as number of revertants at 10 ug/plate in absence of Wistar rat S9 liver homogenate; type: toxicity, organism-based; conditions: salmonella enterica subsp. enterica serovar typhimurium; procedure, shortened: as §1
[13] = test system: Salmonella typhimurium; assay: Mutagenic activity in Salmonella Typhimurium TA102 assessed as number of revertants at 1 ug/plate in absence of Wistar rat S9 liver homogenate; type: toxicity, organism-based; conditions: salmonella enterica subsp. enterica serovar typhimurium; procedure, shortened: as §1
[14] = test system: Salmonella typhimurium; assay: Mutagenic activity in Salmonella Typhimurium TA100 assessed as number of revertants at 1 ug/plate in absence of Wistar rat S9 liver homogenate; type: toxicity, organism-based; conditions: salmonella enterica subsp. enterica serovar typhimurium; procedure, shortened: as §1
[15] = test system: Salmonella typhimurium; assay: Mutagenic activity in Salmonella Typhimurium TA102 assessed as number of revertants at 50 ug/plate in absence of Wistar rat S9 liver homogenate; type: toxicity, organism-based; conditions: salmonella enterica subsp. enterica serovar typhimurium; procedure, shortened: as §1
[16] = test system: Salmonella typhimurium; assay: Bactericidal activity against Salmonella Typhimurium TA98 assessed as viability after 24 hrs in absence of Wistar rat S9 liver homogenate; type: functional, organism-based; conditions: Salmonella enterica subsp. enterica serovar Typhimurium; procedure, shortened: as §2
[17] = test system: Salmonella typhimurium; assay: Mutagenic activity in Salmonella Typhimurium TA102 assessed as number of revertants at 10 ug/plate in presence of Wistar rat S9 liver homogenate; type: toxicity, organism-based, Liver S9 fraction; conditions: salmonella enterica subsp. enterica serovar typhimurium; procedure, shortened: as §1
[18] = test system: Salmonella typhimurium; assay: Mutagenic activity in Salmonella Typhimurium TA102 assessed as number of revertants at 0.1 ug/plate in absence of Wistar rat S9 liver homogenate; type: toxicity, organism-based; conditions: salmonella enterica subsp. enterica serovar typhimurium; procedure, shortened: as §1
[19] = test system: Salmonella typhimurium; assay: Mutagenic activity in Salmonella Typhimurium TA100 assessed as number of revertants at 50 ug/plate in presence of Wistar rat S9 liver homogenate; type: toxicity, organism-based, Liver S9 fraction; conditions: salmonella enterica subsp. enterica serovar typhimurium; procedure, shortened: as §1
[20] = test system: Salmonella typhimurium; assay: Mutagenic activity in Salmonella Typhimurium TA98 assessed as number of revertants at 100 ug/plate in absence of Wistar rat S9 liver homogenate; type: toxicity, organism-based; conditions: salmonella enterica subsp. enterica serovar typhimurium; procedure, shortened: as §3
[21] = test system: Salmonella typhimurium; assay: Mutagenic activity in Salmonella Typhimurium TA102 assessed as number of revertants at 0.01 ug/plate in presence of Wistar rat S9 liver homogenate; type: toxicity, organism-based, Liver S9 fraction; conditions: salmonella enterica subsp. enterica serovar typhimurium; procedure, shortened: as §1
[22] = test system: Salmonella typhimurium; assay: Mutagenic activity in Salmonella Typhimurium TA100 assessed as number of revertants at 0.01 ug/plate in presence of Wistar rat S9 liver homogenate; type: toxicity, organism-based, Liver S9 fraction; conditions: salmonella enterica subsp. enterica serovar typhimurium; procedure, shortened: as §1
[23] = test system: Leptinotarsa decemlineata; assay: Antifeedant effect against Leptinotarsa decemlineata assessed as feeding reduction at 100 ug/cm2 relative to control; type: functional; set-up: scale not given: the % may be the effect or the level left; procedure, shortened: as §4
[24] = test system: Salmonella typhimurium; assay: Mutagenic activity in Salmonella Typhimurium TA100 assessed as number of revertants at 0.1 ug/plate in presence of Wistar rat S9 liver homogenate; type: toxicity, organism-based, Liver S9 fraction; conditions: salmonella enterica subsp. enterica serovar typhimurium; procedure, shortened: as §1
[25] = test system: Salmonella typhimurium; assay: Mutagenic activity in Salmonella Typhimurium TA102 assessed as number of revertants at 100 ug/plate in presence of Wistar rat S9 liver homogenate; type: toxicity, organism-based, Liver S9 fraction; conditions: salmonella enterica subsp. enterica serovar typhimurium; procedure, shortened: as §1

CCCCCCCCCCCC[C@@H](O)[C@H]1CC[C@H]([C@H](O)CCCC[C@H](O)CCCCC[C@@H](O)CC2=CC(C)OC2=O)O1 (stereo not given in full) [ANNONACIN]
Activity [1]: 19
Activity [2]: 139
Activity [3]: Non-toxic
Activity [4]: 126
Activity [5]: 429
Activity [6]: 96
Activity [7]: 36
Activity [8]: <40%
Activity [9]: 27
EC50 [10]: 10 microg/cm2
Activity [11]: 221
Activity [12]: 104
Activity [13]: 277
Activity [14]: 125
Activity [15]: 169
Activity [16]: Non-toxic
Activity [17]: 430
Activity [18]: 296
Activity [19]: 99
Activity [20]: 14
Activity [21]: 443
Activity [22]: 135
Activity [23]: 93%
Activity [24]: 139
Activity [25]: 437

— ChEMBL document CHEMBL1142626, “Insecticidal and mutagenic evaluation of two annonaceous acetogenins” (J Nat Prod, 2000)
